Results published in ChEMBL document CHEMBL1833940, “Discovery of 3-(2,6-dichloro-3,5-dimethoxy-phenyl)-1-{6-[4-(4-ethyl-piperazin-1-yl)-phenylamino]-pyrimidin-4-yl}-1-methyl-urea (NVP-BGJ398), a potent and selective inhibitor of the fibroblast growth factor receptor family of receptor tyrosine kinase” (J Med Chem, 2011).
Activity calls are given as the source filed them. The calls are words filed in the database; no cut-off is given here.

Columns and labels:
[1] = tested on: Tumour; assay: Cmax in tumor of RT112/luc1 cells implanted athymic nude mouse at 20 mg/kg, po by LC/MS/MS analysis; assay type: ADME, organism-based, Neoplasm; design: dose 20 mg/kg, route oral; settings: in vivo
How it was run: (§1)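 Female athymic nude mice carried subcutaneous RT112/luc1 tumors (5×10^6 cells, 50% Matrigel; about 300–400 mm3). Dosing was either 5 mg/kg iv by tail vein in NMP/PEG200 (1:9) or 20 mg/kg oral suspension in PEG300/D5W (2:1). Groups of mice (n = 4) were sacrificed at 0.083–24 h. Plasma and tumor levels were measured by LC-MS/MS (LOQ 5 ng/mL, 10 ng/g).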

[2] = Tmax in plasma of RT112/luc1 cells implanted athymic nude mouse at 20 mg/kg, po by LC/MS/MS analysis; assay type: ADME, organism-based; design: dose 20 mg/kg, route oral
How it was run: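 Female athymic nude mice carrying subcutaneous RT112/luc1 tumors (ca. 300–400 mm3). Dosing was 5 mg/kg iv by tail vein in NMP/PEG200 (1:9) or 20 mg/kg by oral gavage as a suspension in PEG300/D5W (2:1). Groups (n = 4) were sacrificed from 0.083 to 24 h. Plasma and tumor were measured by LC-MS/MS (LOQ 5 ng/mL, 10 ng/g). Noncompartmental analysis used the linear trapezoidal AUC; F was calculated from dose-normalized AUC.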

[3] = tested on: Tumour; assay: Dose normalized AUC in tumor of RT112/luc1 cells implanted athymic nude mouse at 5 mg/kg, iv by LC/MS/MS analysis; assay type: ADME, organism-based, Neoplasm; design: dose 5 mg/kg, route intravenous; settings: in vivo; how it was run: as §1
[4] = tested on: Plasma; assay: Dose normalized AUC in plasma of RT112/luc1 cells implanted athymic nude mouse at 20 mg/kg, po by LC/MS/MS analysis; assay type: ADME, organism-based; design: dose 20 mg/kg, route oral; settings: in vivo; how it was run: as §1
[5] = tested on: Tumour; assay: Dose normalized AUC in tumor of RT112/luc1 cells implanted athymic nude mouse at 20 mg/kg, po by LC/MS/MS analysis; assay type: ADME, organism-based, Neoplasm; design: dose 20 mg/kg, route oral; settings: in vivo; how it was run: as §1
[6] = Apparent terminal half life in Wistar rat at 5 mg/kg, iv by LC-MS/MS analysis; assay type: ADME, organism-based; design: dose 5 mg/kg, route intravenous; settings: in vivo, read-out: t1/2 lambda z (converted)
How it was run: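 Female Wistar rats. IV: 5 mg/kg into the femoral vein as a solution in NMP/PEG200 (1:9, v/v). Oral: monophosphate salt at 10 mg/kg (free base equivalents) as a solution in acetic acid–acetate buffer pH 4.6/PEG300. Plasma was taken by sublingual bleeding at 0.083–24 h, from staggered groups (n = 4) or one sequentially bled group. Assayed by LC-MS/MS (LOQ 10 ng/mL); noncompartmental analysis.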

[7] = Volume of distribution at steady state in Wistar rat at 5 mg/kg, iv by LC-MS/MS analysis; assay type: ADME, organism-based; design: dose 5 mg/kg, route intravenous; settings: in vivo, read-out: Vdss
How it was run: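 Female Wistar rats received 5 mg/kg iv into the femoral vein in NMP/PEG200 (1:9), or the monophosphate salt orally at 10 mg/kg (free base) in acetate buffer pH 4.6/PEG300. Serial sublingual plasma samples were taken from 0.083 to 24 h.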

[8] = biological target: MAP kinase-interacting serine/threonine-protein kinase 1 (Homo sapiens, UniProt Q9BUB5); assay: Inhibition of recombinant MNK1
How it was run: (§2)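 Purified recombinant kinases under optimized conditions with peptide substrates. ATP was set at each kinase's Km. Phosphorylation was read by microfluidic mobility-shift separation of substrate and product; IC50 determined.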

[9] = biological target: Serine/threonine-protein kinase mTOR (Homo sapiens, UniProt P42345); assay: Inhibition of recombinant mTOR by luminescent kinase assay
[10] = biological target: Focal adhesion kinase 1 (Homo sapiens, UniProt Q05397); assay: Inhibition of recombinant FAK; how it was run: as §2
Focal adhesion kinase 1, sequence (Q05397 whole entry): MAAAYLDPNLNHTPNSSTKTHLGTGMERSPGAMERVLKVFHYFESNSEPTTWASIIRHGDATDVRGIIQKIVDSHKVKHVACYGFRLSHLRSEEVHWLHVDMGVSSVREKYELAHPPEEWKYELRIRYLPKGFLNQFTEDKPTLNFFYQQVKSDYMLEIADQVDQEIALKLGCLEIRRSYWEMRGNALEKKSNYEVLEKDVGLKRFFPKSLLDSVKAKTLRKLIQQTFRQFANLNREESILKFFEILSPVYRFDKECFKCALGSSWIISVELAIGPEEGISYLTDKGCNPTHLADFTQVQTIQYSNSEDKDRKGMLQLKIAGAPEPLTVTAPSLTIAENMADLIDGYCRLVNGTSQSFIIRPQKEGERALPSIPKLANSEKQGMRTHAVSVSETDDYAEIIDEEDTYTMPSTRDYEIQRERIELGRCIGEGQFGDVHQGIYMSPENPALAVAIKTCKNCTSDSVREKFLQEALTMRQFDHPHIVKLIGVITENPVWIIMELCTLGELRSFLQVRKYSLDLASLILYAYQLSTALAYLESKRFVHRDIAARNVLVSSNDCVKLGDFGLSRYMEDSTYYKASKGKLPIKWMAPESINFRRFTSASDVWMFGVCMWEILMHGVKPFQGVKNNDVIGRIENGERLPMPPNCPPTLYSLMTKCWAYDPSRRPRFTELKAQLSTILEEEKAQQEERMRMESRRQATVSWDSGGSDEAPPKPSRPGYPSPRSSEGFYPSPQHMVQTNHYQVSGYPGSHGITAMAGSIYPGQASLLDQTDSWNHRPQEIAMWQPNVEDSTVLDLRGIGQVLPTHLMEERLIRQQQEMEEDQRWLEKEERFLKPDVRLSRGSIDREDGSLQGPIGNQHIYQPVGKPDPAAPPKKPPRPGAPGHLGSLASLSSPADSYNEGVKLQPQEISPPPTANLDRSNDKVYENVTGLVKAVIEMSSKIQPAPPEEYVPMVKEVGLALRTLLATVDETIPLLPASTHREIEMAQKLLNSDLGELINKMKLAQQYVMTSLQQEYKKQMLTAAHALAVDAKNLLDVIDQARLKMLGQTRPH

[11] = biological target: Tyrosine-protein kinase JAK1 (Homo sapiens, UniProt P23458); assay: Inhibition of recombinant JAK1; how it was run: as §2
[12] = biological target: Protein kinase C alpha type (Homo sapiens, UniProt P17252); assay: Inhibition of recombinant PKCalpha; how it was run: as §2
[13] = biological target: Serine/threonine-protein kinase PLK1 (Homo sapiens, UniProt P53350); assay: Inhibition of recombinant PLK1; how it was run: as §2
Serine/threonine-protein kinase PLK1, sequence (P53350 whole entry): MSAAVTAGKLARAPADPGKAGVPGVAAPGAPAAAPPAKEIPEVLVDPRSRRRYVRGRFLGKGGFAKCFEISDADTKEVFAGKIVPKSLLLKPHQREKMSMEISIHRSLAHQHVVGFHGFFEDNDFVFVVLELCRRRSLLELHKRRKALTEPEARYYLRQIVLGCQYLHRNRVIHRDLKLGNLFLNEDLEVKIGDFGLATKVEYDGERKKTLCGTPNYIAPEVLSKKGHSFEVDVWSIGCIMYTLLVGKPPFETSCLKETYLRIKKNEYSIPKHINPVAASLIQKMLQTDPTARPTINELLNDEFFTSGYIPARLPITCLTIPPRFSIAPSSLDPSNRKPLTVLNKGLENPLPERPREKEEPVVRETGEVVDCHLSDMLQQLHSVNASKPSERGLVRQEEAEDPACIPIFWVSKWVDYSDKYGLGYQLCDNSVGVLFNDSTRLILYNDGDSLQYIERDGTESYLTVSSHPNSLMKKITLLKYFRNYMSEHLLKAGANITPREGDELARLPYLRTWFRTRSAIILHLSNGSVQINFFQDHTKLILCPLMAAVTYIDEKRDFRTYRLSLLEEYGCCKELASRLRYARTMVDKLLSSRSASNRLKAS

[14] = biological target: Proto-oncogene tyrosine-protein kinase receptor Ret (Homo sapiens, UniProt P07949); assay: Inhibition of recombinant RET
How it was run: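 Purified recombinant kinases were tested under optimized conditions with peptide substrates. ATP was set at each kinase's Km. Phosphorylation was read out by microfluidic mobility shift, and IC50 values were determined.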

[15] = biological target: Serine/threonine-protein kinase WNK1 (Homo sapiens, UniProt Q9H4A3); assay: Inhibition of recombinant WNK1; how it was run: as §2
Serine/threonine-protein kinase WNK1, sequence (Q9H4A3 whole entry): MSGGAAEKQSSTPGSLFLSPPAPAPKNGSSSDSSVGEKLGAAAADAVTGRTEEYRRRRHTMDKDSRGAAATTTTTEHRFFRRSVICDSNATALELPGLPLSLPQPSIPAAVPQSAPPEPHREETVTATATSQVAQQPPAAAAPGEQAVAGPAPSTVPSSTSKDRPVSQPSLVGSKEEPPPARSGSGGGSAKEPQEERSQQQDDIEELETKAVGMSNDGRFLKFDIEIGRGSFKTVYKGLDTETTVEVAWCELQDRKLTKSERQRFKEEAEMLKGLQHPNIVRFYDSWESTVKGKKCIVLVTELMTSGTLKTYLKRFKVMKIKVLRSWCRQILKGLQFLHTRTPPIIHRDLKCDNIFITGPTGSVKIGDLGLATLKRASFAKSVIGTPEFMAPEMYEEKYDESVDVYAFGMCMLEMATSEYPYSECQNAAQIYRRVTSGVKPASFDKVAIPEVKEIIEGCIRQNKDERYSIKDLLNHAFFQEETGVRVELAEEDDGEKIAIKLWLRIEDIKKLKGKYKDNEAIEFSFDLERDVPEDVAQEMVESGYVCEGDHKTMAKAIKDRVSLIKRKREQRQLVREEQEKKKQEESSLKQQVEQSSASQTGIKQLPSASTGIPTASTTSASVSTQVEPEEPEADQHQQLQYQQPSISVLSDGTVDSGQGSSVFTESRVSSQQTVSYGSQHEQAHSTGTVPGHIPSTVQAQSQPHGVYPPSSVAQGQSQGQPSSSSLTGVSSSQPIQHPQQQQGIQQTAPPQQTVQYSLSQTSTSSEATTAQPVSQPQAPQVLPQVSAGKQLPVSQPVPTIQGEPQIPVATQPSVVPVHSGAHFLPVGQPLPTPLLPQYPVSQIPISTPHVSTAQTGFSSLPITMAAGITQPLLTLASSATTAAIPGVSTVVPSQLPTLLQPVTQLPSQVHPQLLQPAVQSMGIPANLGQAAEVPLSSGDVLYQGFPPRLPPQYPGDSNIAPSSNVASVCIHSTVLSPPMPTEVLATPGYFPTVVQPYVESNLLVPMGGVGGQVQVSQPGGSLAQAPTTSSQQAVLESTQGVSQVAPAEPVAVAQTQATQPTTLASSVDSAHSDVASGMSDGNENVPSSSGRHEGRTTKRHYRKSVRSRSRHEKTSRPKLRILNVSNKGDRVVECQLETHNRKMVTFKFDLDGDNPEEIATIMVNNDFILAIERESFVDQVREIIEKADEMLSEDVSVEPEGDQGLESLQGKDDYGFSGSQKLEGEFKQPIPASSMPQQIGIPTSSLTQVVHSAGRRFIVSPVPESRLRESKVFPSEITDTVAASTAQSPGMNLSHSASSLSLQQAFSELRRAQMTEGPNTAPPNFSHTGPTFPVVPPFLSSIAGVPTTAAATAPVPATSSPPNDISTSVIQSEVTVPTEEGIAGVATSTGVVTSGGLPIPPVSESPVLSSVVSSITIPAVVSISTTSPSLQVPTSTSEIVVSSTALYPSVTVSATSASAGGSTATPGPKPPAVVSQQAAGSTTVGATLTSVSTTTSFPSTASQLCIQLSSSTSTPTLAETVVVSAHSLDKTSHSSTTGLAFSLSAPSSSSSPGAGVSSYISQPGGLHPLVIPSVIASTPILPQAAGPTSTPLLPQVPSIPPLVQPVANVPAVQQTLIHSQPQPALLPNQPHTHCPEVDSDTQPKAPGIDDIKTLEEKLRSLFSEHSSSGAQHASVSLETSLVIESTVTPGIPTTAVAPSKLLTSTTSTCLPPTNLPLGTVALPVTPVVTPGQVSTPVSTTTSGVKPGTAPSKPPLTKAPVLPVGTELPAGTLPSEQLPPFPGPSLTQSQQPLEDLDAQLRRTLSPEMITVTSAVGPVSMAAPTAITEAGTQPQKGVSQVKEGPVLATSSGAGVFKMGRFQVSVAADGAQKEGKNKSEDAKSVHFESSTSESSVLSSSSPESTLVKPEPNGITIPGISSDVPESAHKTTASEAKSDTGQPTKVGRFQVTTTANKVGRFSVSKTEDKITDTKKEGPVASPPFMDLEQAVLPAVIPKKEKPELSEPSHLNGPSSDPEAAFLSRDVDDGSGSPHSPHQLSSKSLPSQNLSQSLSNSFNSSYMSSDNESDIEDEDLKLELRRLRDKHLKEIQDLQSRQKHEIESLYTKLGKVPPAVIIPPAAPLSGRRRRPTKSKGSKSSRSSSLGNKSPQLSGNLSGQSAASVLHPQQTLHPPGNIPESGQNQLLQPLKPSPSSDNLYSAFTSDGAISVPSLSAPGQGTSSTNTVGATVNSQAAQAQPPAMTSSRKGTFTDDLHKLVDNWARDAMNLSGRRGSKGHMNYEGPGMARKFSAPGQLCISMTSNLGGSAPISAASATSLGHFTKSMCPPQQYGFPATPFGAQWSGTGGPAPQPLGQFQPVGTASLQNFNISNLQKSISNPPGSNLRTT

[16] = tested on: RT-112; assay: Antitumor activity against human RT112 cells xenografted in athymic nude mouse assessed as tumor stasis at 30 mg/kg, po administered for 12 days; assay type: functional, organism-based; design: dose 30 mg/kg
How it was run: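 Female HsdNpa:Athymic Nude-nu mice received RT112/luc1 cells (luciferase retroviral line; about 1–2×10^5 cells) into the bladder lumen. Oral treatment started 14 days after inoculation: suspension in PEG300/D5W (2:1) at 10 or 30 mg/kg/qd for 12 days. Tumor burden was measured by IVIS bioluminescence 10 min after iv D-luciferin. T/C was computed from change in light emission; ANOVA with Dunnett's test.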

[17] = tested on: Rattus norvegicus; assay: Inhibition of FGFR autophosphorylation in RT112 tumour bearing nude Rowett rat assessed as decrease in pMAPK concentration at 8.51 mg/kg, po administered as a single dose after 16 hrs by Western blot analysis; assay type: functional, organism-based; design: dose 8.51 mg/kg
How it was run: (§3)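 RT112 subcutaneous xenografts in female nude Rowett rats (n = 4). Single oral gavage of the monophosphate salt at 4.25 or 8.51 mg/kg (free base equivalents) in acetic acid–acetate buffer pH 4.6/PEG300 (1:1). Tumors were collected at time points up to 24 h, frozen, homogenized and lysed. Western blots probed pFRS2(Tyr196) and pMAPK, with total FRS2, total MAPK or β-tubulin as loading controls.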

[18] = tested on: RT-112; assay: Antitumor activity against human RT112 cells xenografted in nude rowett rat assessed as tumor regression at 15 mg/kg, po qd administered for 20 days; assay type: functional
How it was run: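 Female nude Rowett rats aged 6–9 weeks were given 1×10^6 RT112 cells subcutaneously in HBSS/50% Matrigel. Treatment began at about 100 mm3 mean tumor volume (n = 8): monophosphate salt in acetate buffer pH 4.6/PEG300 (1:1) by gavage, 5 mL/kg, at 5, 10, 15 mg/kg/qd free base for 20 days. Tumors were measured by caliper (L×W×H×π/6). Readouts were T/C and % regression from start volume.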

[19] = tested on: Rattus norvegicus; assay: Inhibition of FGFR autophosphorylation in RT112 tumour bearing po dosed nude Rowett rat assessed as decrease in pFRS2 concentration administered as a single dose by Western blot analysis; assay type: functional, organism-based; how it was run: as §3
[20] = tested on: Tumour; assay: Drug uptake in tumour of nude Rowett rat bearing human RT112 cells at 4.25 mg/kg, po administered as a single dose after 3 hrs by LC-MS/MS analysis; assay type: ADME, organism-based, Neoplasm, RT-112; design: dose 4.25 mg/kg, route oral; settings: in vivo
How it was run: (§4)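 Nude Rowett rats bearing subcutaneous RT112 tumors (n = 4) received a single gavage of monophosphate salt at 4.25 or 8.51 mg/kg free base in acetate buffer pH 4.6/PEG300. Tumors were collected at intervals after dosing, frozen and homogenized in an equal volume of ice-cold PBS. Compound levels were measured by LC-MS/MS (LOQ 3 ng/mL).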

[21] = tested on: Tumour; assay: Drug uptake in tumour of nude Rowett rat bearing human RT112 cells at 8.51 mg/kg, po administered as a single dose after 7 hrs by LC-MS/MS analysis; assay type: ADME, organism-based, Neoplasm, RT-112; design: dose 8.51 mg/kg, route oral; settings: in vivo; how it was run: as §4

SMILES: CCN1CCN(c2ccc(Nc3cc(N(C)C(=O)Nc4c(Cl)c(OC)cc(OC)c4Cl)ncn3)cc2)CC1.O=P(O)(O)O [INFIGRATINIB PHOSPHATE]
- Cmax [1]: 1.63 nmol/g
- Tmax [2]: 1 h
- AUC/dose [3]: 4.8 nmol·h/g
- AUC/dose [4]: 0.18 µM·h
- AUC/dose [5]: 1.85 nmol·h/g
- half-life [6]: 270 min
- Vd [7]: 9.6 L/kg
- IC50 [8]: > 10 µM
- IC50 [9]: > 10 µM
- IC50 [10]: > 10 µM
- IC50 [11]: > 10 µM
- IC50 [12]: > 10 µM
- IC50 [13]: > 10 µM
- IC50 [14]: > 10 µM
- IC50 [15]: > 10 µM
- Activity [16]: Active
- inhibition [17]: Active
- Activity [18]: 73%
- Activity [19]: Dose-dependent effect
- Drug uptake [20]: 0.83 nmol/g
- Drug uptake [21]: 1.52 nmol/g
